Source: ChEMBL document CHEMBL4011632, “Design, Synthesis, and Evaluation of Thiazolidine-2,4-dione Derivatives as a Novel Class of Glutaminase Inhibitors” (J Med Chem, 2017)
Active and inactive are the calls of the source. The calls are words filed in the database; no cut-off is given here.

Tests used:
[1] = Total clearance in Sprague-Dawley rat at 0.1 mg/kg, iv by HPLC-MS analysis; type: ADME, organism-based; details: in vivo
How it was run: (§1)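 Male rats (330−380 g, 9−10 weeks old), jugular-vein cannulated 1 day before dosing, n = 3. Dosed iv in DMA/PEG400 (20%/80%, v/v) or po in 1% CMC/0.5% Tween-80. Blood (100 μL) drawn at 0, 2 min, 5 min (iv only), 15 and 30 min, and 1, 2, 4, 6, 8 and 24 h. Plasma measured by LC-MS/MS; parameters from noncompartmental analysis.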

[2] = Tmax in Sprague-Dawley rat at 1 mg/kg, po by HPLC-MS analysis; type: ADME, organism-based; details: in vivo; how it was run: as §1
[3] = AUC (0 to infinity) in Sprague-Dawley rat at 0.1 mg/kg, iv by HPLC-MS analysis; type: ADME, organism-based; set-up: dose 0.1 mg/kg, time infinity, route intravenous; details: in vivo; how it was run: as §1
[4] = AUC (0 to infinity) in Sprague-Dawley rat at 1 mg/kg, po by HPLC-MS analysis; type: ADME, organism-based; set-up: dose 1 mg/kg, route oral, time infinity; details: in vivo; how it was run: as §1
ASPC1 [5] = assay: Antitumor activity against human Aspc-1 cells xenografted in Balb/cAnN.Cg-Foxn1nu/CrlNarl mouse assessed as tumor growth inhibition at 25 mg/kg, ip once daily administered for 5 days followed by 2 days without dosing for 43 days relative to control; type: functional; details: read-out: TGI
How it was run: (§2)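 Male nude mice (7−8 weeks, 18−22 g) received 4.5 × 10^6 AsPC-1 cells sc in the right flank, in HBSS mixed 1:1 with Matrigel. Mice were randomized once mean tumor reached ~100 mm3 (day 1). Dosing was ip once daily, 5 days on/2 days off, with 2% DMSO/PBS as vehicle. Tumors were measured twice weekly, V = ab²/2. %TGI = [1 − ((Tt − T0)/(Ct − C0))] × 100 from median volumes; Student's t test.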

ASPC1 [6] = assay: Antitumor activity against human Aspc-1 cells xenografted in Balb/cAnN.Cg-Foxn1nu/CrlNarl mouse assessed as tumor growth inhibition at 50 mg/kg, ip once daily administered for 5 days followed by 2 days without dosing for 43 days relative to control; type: functional; details: read-out: TGI; how it was run: as §2
Mus musculus [7] = assay: Toxicity in BALB/CAnN.Cg-Foxn1nu/CrlNarl mouse xenografted with human Aspc-1 cells assessed as loss in body weight at 25 mg/kg, ip once daily administered for 5 days followed by 2 days without dosing for 43 days relative to control; type: organism-based, BALB/C; details: in vivo
Mus musculus [8] = assay: Toxicity in BALB/CAnN.Cg-Foxn1nu/CrlNarl mouse xenografted with human Aspc-1 cells assessed as loss in body weight at 50 mg/kg, ip once daily administered for 5 days followed by 2 days without dosing for 43 days relative to control; type: organism-based, BALB/C; details: in vivo
Mus musculus [9] = assay: Toxicity in BALB/CAnN.Cg-Foxn1nu/CrlNarl mouse xenografted with human Aspc-1 cells assessed as overt toxicity at 25 to 50 mg/kg, ip once daily administered for 5 days followed by 2 days without dosing for 43 days; type: organism-based, BALB/C; details: in vivo
[10] = molecular target: T1, Glutaminase liver isoform, mitochondrial (Homo sapiens) (UniProt Q9UI32); assay: Inhibition of human GLS2 in GLS1 deficient human Aspc-1 cells assessed as decrease in cellular glutamate production after 4 hrs by amplex red glutamic acid assay
T1 sequence (whole entry): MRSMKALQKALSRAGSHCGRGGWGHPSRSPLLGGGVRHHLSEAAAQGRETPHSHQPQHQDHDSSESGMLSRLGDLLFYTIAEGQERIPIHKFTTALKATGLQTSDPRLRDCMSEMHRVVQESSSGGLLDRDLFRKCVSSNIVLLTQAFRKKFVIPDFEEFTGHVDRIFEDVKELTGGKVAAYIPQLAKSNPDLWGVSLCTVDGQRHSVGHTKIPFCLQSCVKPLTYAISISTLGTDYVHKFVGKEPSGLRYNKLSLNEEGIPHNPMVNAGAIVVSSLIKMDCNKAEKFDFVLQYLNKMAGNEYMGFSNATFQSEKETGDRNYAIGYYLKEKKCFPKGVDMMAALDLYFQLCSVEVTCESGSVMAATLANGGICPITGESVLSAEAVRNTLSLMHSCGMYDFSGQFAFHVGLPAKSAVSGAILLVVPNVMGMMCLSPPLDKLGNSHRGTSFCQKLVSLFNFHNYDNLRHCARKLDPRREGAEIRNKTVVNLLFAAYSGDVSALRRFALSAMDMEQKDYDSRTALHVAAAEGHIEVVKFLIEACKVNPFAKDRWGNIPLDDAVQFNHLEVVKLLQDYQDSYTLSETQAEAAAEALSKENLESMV
How it was run: (§3)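 GLS-knockout AsPC-1 cells made with GLS-KO ZFN mRNA, single-cell cloned, and grown in glutamine-free RPMI 1640 with 10% FBS. Cells seeded at 30 000/well and grown 24 h at 37 °C. Treated 4 h with 1% DMSO vehicle or 3.13−100 μM inhibitor, washed with PBS, and lysed in NP-40 buffer (4 °C, 20 min). Lysate glutamate measured by Amplex Red. Three independent experiments in duplicate.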

[11] = molecular target: T1, Glutaminase liver isoform, mitochondrial (Homo sapiens); assay: Inhibition of human GLS2 in GLS1 deficient human Aspc-1 cells assessed as decrease in cellular glutamate production at 3.13 to 100 uM after 4 hrs by amplex red glutamic acid assay; how it was run: as §3
[12] = Terminal half life in Sprague-Dawley rat at 2 mg/kg, iv by HPLC-MS analysis; type: ADME, organism-based; details: in vivo, read-out: beta t1/2 (converted); how it was run: as §1
[13] = Volume of distribution at steady state in Sprague-Dawley rat at 2 mg/kg, iv by HPLC-MS analysis; type: ADME, organism-based; details: in vivo, read-out: Vdss
How it was run: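 Male rats (330−380 g, 9−10 weeks old), quarantined 1 week, jugular-vein cannula implanted 1 day before dosing; n = 3. Single iv dose in DMA/PEG400 (20%/80%, v/v). Blood (100 μL) was drawn via cannula at 0, 2, 5, 15, 30 min and 1, 2, 4, 6, 8, 24 h and kept on ice. Plasma was analysed by HPLC−MS/MS. Vss came from noncompartmental analysis.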

ASPC1 [14] = assay: Antitumor activity against human Aspc-1 cells xenografted in Balb/cAnN.Cg-Foxn1nu/CrlNarl mouse assessed as tumor growth inhibition at 25 mg/kg, ip once daily administered for 5 days followed by 2 days without dosing for 68 days relative to control; type: functional; details: read-out: TGI; how it was run: as §2
ASPC1 [15] = assay: Antitumor activity against human Aspc-1 cells xenografted in Balb/cAnN.Cg-Foxn1nu/CrlNarl nude mouse assessed as tumor growth inhibition at 50 mg/kg, ip once daily administered for 5 days followed by 2 days without dosing for 68 days relative to control; type: functional; details: read-out: TGI; how it was run: as §2
Mus musculus [16] = assay: Toxicity in BALB/CAnN.Cg-Foxn1nu/CrlNarl mouse xenografted with human Aspc-1 cells assessed as loss in body weight at 25 to50 mg/kg, ip once daily administered for 5 days followed by 2 days without dosing for 68 days relative to control; type: organism-based, BALB/C; details: in vivo, 1632 h
Mus musculus [17] = assay: Toxicity in BALB/CAnN.Cg-Foxn1nu/CrlNarl mouse xenografted with human Aspc-1 cells assessed as overt toxicity at 25 to 50 mg/kg, ip once daily administered for 5 days followed by 2 days without dosing for 68 days; type: organism-based, BALB/C; details: in vivo
HCC1806 = assay: Synergistic cytotoxicity against human HCC1806 cells assessed as reduction in cell viability at ED50 in presence of BPTES by MTS assay; type: functional
How it was run: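 HCC1806 breast carcinoma cells seeded at 3000 cells/well and co-treated with the inhibitor and BPTES; viability read by MTS. […] Three independent experiments.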

| SMILES | clearance [1] [mL/min/kg] | Tmax [2] [h] | AUC(0-inf) [3] [ng·h/mL] | AUC(0-inf) [4] [ng·h/mL] | inhibition in vivo at 25 mg/kg (ASPC1 [5]) [%] | inhibition in vivo at 50 mg/kg (ASPC1 [6]) [%] | Activity (Mus musculus [7]) [%] | Activity (Mus musculus [8]) [%] | Activity (Mus musculus [9]) | inhibition [10] | inhibition [11] | half-life [12] [h] | Vd [13] [L/kg] | inhibition in vivo at 25 mg/kg (ASPC1 [14]) [%] | inhibition in vivo at 50 mg/kg (ASPC1 [15]) [%] | Activity (Mus musculus [16]) [%] | Activity (Mus musculus [17]) | CI (HCC1806) |
| --- | --- | --- | --- | --- | --- | --- | --- | --- | --- | --- | --- | --- | --- | --- | --- | --- | --- | --- |
| Cc1cc(/C=C2\SC(=O)NC2=O)c(C)n1-c1ccc(-c2ccc(/C=C3\SC(=O)NC3=O)cc2)cc1 | 0.4 | 4 | 3410 | 222 | 60 | 64 | > 10 | > 10 | Non-Toxic | – | – | – | – | – | – | – | – | – |
| O=C1NC(=O)/C(=C/c2ccc(-c3ccc(-n4c(-c5cccs5)cc(/C=C5\SC(=O)NC5=O)c4-c4cccs4)cc3)cc2)S1 | – | – | – | – | – | – | – | – | – | Dose-dependent effect | Active | 5 | 0.1 | 2.3 | 49 | > 10 | Non-Toxic | 0.13 - 0.14 |
